An excerpt weighted towards active compounds, which were near 3.1% of everything screened.
UHRF1 binding: UHRF1 methylated DNA binding inhibitors, primary screen, counter-screen for MBD2 inhibitor project, biochemical, TR-FRET, human UHRF1, single concentration; 370,000 compounds, 0.75% hits; E3 ubiquitin-protein ligase UHRF1 (Homo sapiens), Q96T88; UHRF1 binding to methylated oligo; inhibition, % at 4.4 µM; AID 687016, 2013; in the data active means inhibition above about 21%;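 further: UHRF1 SRA domain binding a hemimethylated CpG hairpin DNA probe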
MBD2 DNA inh: inhibitors of MBD2 binding to methylated DNA, primary screen, biochemical, TR-FRET, DNA-binding domain, human; MBD2 binding to methylated oligonucleotide; inhibition, % at 4.4 µM; 370,000 compounds, 0.31% hits; AID 686964, 2013; in the data active means inhibition above about 13%
Target sequence (Q9UBB5 whole entry, looked up, the tested form may be a part): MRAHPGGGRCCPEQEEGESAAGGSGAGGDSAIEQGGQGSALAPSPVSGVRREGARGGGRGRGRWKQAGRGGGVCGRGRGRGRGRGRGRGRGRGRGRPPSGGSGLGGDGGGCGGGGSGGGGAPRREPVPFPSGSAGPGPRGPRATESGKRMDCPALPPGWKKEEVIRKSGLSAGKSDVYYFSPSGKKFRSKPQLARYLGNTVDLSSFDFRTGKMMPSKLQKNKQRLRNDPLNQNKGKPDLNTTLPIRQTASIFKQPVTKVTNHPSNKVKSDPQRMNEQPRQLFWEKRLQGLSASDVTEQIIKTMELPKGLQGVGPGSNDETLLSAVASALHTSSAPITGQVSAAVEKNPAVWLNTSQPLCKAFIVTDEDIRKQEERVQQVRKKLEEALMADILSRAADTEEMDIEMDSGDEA
LEDGF integ inh: blockers of LEDGF/p75-dependent integrase strand transfer – biochemical, TR-FRET, high throughput, primary screen; TR-FRET IN-LEDGF/p75 DNA integration, Eu/Cy5; inhibition, % at 3.7 µM; 370,000 compounds, 0.64% hits; AID 743269, 2014;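 active means inhibition above the screen-wide mean plus 3 SD, cut at about 13% in these data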;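 further: signal is the Cy5 over europium emission ratio at 671 and 618 nm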
CSN inh: inhibitors of CSN-mediated cullin deneddylation, primary screen, biochemical, fluorescence polarization, uHTS; inhibition, % at 12.5 µM; Purified CSN, SCF-Nedd8-OG deneddylation; COP9 signalosome complex subunit 5 (Homo sapiens), Q92905; 360,000 compounds, 0.38% hits;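 active means pattern-corrected inhibition above about 35%, with an unprinted fluorescence ratio check between 0.5 and 1.5, limit read from the data, passing the limit was not always enough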
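Assay system: purified human Csn5 enzyme expressed in HEK293T cells; Input: 0.24 nM Csn5 enzyme, final concentration; Reagent: 10 nM SCFSkp2-Nedd8OG; Compound dosing: 12.5 µM single point; Times: reaction 90 min, room temperature; Technique: fluorescence polarization readout.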
rCAG binder: binders of r(CAG) RNA repeats, primary screen, biochemical, fluorescence. 370,000 compounds, 1.3% hits. inhibition, % at 3 µM. AID 651821, 2012. r(CAG) RNA repeat, TO-PRO-1 dye displacement fluorescence;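 active means inhibition above the plate cutoff, the mean of all test compounds on that plate plus 3 SD, cut at about 35% in these data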;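 further: higher means more dye released from RNA so lower well fluorescence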
ATG4B inh: ATG4B protease inhibitors, primary screen, biochemical, fluorescence, uHTS | inhibition, % at 8.33 µM | Cysteine protease ATG4B (Homo sapiens), Q9Y4P1 | 340,000 compounds, 0.51% hits | ATG4B cleavage of LC3-PLA2, NBD-HPC fluorescence, 1 h | AID 504462, 2011; in the data active means inhibition above about 40%
rCAG binder conf: small molecules binding CAG repeat RNA – biochemical, fluorescence, confirmation. 4,300 compounds, 70% hits. r(CAG) RNA repeat, TO-PRO-1 dye displacement fluorescence. inhibition, % at 3 µM. shares compounds with rCAG binder. AID 652065, 2013;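 active means inhibition above a per-plate cutoff, the mean inhibition of sample wells plus 3 SD, cut at about 35% in these data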;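 further: loss of TO-PRO-1 fluorescence as compound displaces dye from 1x1 AA loop RNA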
dCAG dye counter: displacement of TO-PRO-1 from CAG DNA duplex, counter-screen for rCAG RNA repeat binder project, biochemical, fluorescence, TO-PRO-1 dye, d(CAG) DNA oligo | shares compounds with rCAG binder | d(CAG) DNA oligo TO-PRO-1 dye displacement | inhibition, % at 3 µM | 4,300 compounds, 94% hits | AID 652068, 2013;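 active means inhibition above its plate's cutoff, the mean test-well inhibition plus 3 SD, cut at about 4.8% in these data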;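 further: hits displace the dye from DNA and so lower well fluorescence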
A number is an active result; i = inactive; nt = no result given.

SMILES	UHRF1 binding	MBD2 DNA inh	LEDGF integ inh	CSN inh	rCAG binder	ATG4B inh	rCAG binder conf	dCAG dye counter
O=C(Nc1ccc(-c2nc3ccccc3[nH]2)cc1)c1ccccc1NS(=O)(=O)c1ccc(F)cc1	i	i	i	i	92	i	90	70
O=C(/C=C/c1ccco1)Nc1ccc2nn(-c3ccccc3)nc2c1	i	i	i	i	40	i	i	13
COc1cc(NC(=O)c2ccccn2)ccc1NC(=O)c1ccccc1Cl	i	i	i	nt	nt	nt	nt	nt
Cc1ccc(Cc2c(-c3ccc(C)cc3)nc3c(C)cc(Br)cn23)cc1	i	i	i	i	41	nt	i	6.3
COc1ccccc1/C=C1/SC(=S)N(CCC(=O)Nc2cccnc2)C1=O	i	i	i	i	i	i	nt	nt
COC(=O)C[C@H]1CC[C@@H]2[C@H](COc3ccc(NC(=O)c4cnccn4)cc3C(=O)N2C)O1	i	i	i	nt	i	nt	nt	nt
C=CCNC(=O)CSc1cc([N+](=O)[O-])cc(S(=O)(=O)Cc2ccccc2)c1	i	i	i	i	i	i	nt	nt
COC(=O)CCC(=O)Nc1ccc(S(=O)(=O)Nc2cc(OC)nc(OC)n2)cc1	i	i	i	i	i	i	nt	nt
O=C(NC1=N[C@@]2(C=C3CCCCC3n3c(=O)n(-c4ccccc4)c(=O)n32)CN1Cc1ccccc1)c1ccccc1 (stereo partly specified)	i	i	i	nt	42	nt	38	15
O=C(CC1S/C(=N/N=C/c2c[nH]c3ccccc23)NC1=O)Nc1ccccc1 (stereo unspecified)	i	i	i	i	60	i	45	15
COCCN1C(=O)C2=C(C1=O)C1N(C)c3ccccc3[C@@]13C[C@@H](CO)N(S(=O)(=O)c1ccc(OC)cc1)C3=N2 (stereo partly specified)	i	i	i	nt	i	nt	nt	nt
COc1ccc(NC(=S)Nc2cccc([N+](=O)[O-])c2)cc1	i	i	i	i	i	i	nt	nt
Cc1ccc(-c2nn(-c3ccccc3)cc2/C=N/NS(=O)(=O)c2ccccc2)cc1	i	i	i	i	37	i	41	14
COC(=O)[C@]12C[C@H](CC(=O)N3CCSCC3)C(=O)N(Cc3cccc4ccccc34)C1=C[C@H](COCc1ccccc1)O[C@@H]2C	i	i	i	nt	i	nt	nt	nt
O=C(O)CN1C(=O)/C(=C\c2cccc(OCc3ccc(Cl)cc3)c2)SC1=S	i	i	i	i	78	i	91	64
CCOc1cc(/C=C2\SC(=S)N(NS(=O)(=O)c3ccccc3)C2=O)ccc1O	i	i	i	i	47	i	i	8.6
O=C(NCc1ccccn1)C1Nc2ccc(C(F)(F)F)cc2C2C=CCC12 (stereo unspecified)	i	i	i	i	i	i	nt	nt
O=C(CN1C(=O)S/C(=C\c2cccs2)C1=O)Nc1ccc(O)c(C(=O)O)c1	i	i	i	i	52	i	37	10
O=C(O)c1cc(O)c2c(c1)[C@@H]([C@H]1c3cc(C(=O)O)cc(O)c3C(=O)c3c(O[C@@H]4O[C@H](CO)[C@@H](O)[C@H](O)[C@H]4O)cccc31)c1cccc(OC3O[C@H](CO)[C@@H](O)[C@H](O)[C@H]3O)c1C2=O (stereo partly specified)	80	38	74	i	100	i	86	52
Cc1cc(C)c(C)c(S(=O)(=O)N2C(=S)NC(=O)C2CC(C)C)c1C (stereo unspecified)	i	i	i	i	40.7	i	i	8.0
CCCCNC(=O)C[C@H]1C[C@@]2(C(=O)OC)C(=C[C@H](C(C)C)O[C@@H]2C2CC2)N(Cc2ccco2)C1=O	i	i	i	nt	i	nt	nt	nt
O=C(Cc1ccc(Cl)cc1)Nc1cccc(C(=O)Nc2ccccc2C(=O)O)c1	i	i	i	i	74	i	64	24
C=CCOC(=O)N1CCN(C(=O)c2ccc3nc(C)n(C4CCCC4)c3c2)CC1	i	i	i	nt	i	nt	nt	nt
Nc1nc(-c2ccccc2)c(N=Nc2cccc3ccccc23)s1	i	i	i	i	35.4	i	i	18.4
CC(C)N1CCCCC(NC(=O)c2ccc(Cl)cc2Cl)C1=O (stereo unspecified)	i	i	i	nt	i	nt	nt	nt
SMILES	UHRF1 binding	MBD2 DNA inh	LEDGF integ inh	CSN inh	rCAG binder	ATG4B inh	rCAG binder conf	dCAG dye counter
O=C(N/N=C/c1cc(Br)cc([N+](=O)[O-])c1O)c1ccc(NC(=O)c2ccc(F)cc2)cc1	i	i	i	i	43	i	78	41
Cc1ccc(Cn2cc(CN(C3CC3)S(=O)(=O)c3ccccc3Br)nn2)cc1	i	i	i	nt	i	nt	nt	nt
Fc1ccc(-c2nc3ccc(Br)cn3c2Cc2ccccc2C(F)(F)F)cc1	i	i	i	i	51	nt	i	i
COC(=O)[C@]12C[C@H](CC(=O)NCCc3ccccc3OC)C(=O)N(CCc3ccc(OC)c(OC)c3)C1=C[C@H](COCc1ccccc1)O[C@@H]2C	i	i	i	nt	i	nt	nt	nt
O=C(c1ccco1)N1CCN(C/C=C/c2ccccc2)CC1	i	i	i	i	i	i	nt	nt
CCOC(=O)N1CCN(C(=O)C(CC)c2ccccc2)CC1 (stereo unspecified)	i	i	i	i	39.2	i	i	i
COc1ccc(CNc2ncnc3c2[nH]c2cc(OC)c(OC)cc23)cc1	i	i	i	i	i	i	nt	nt
Cc1cccc(OCCCC(=O)Nc2nccs2)c1C	i	i	i	i	i	i	nt	nt
Cc1cc(C)c(C)c(S(=O)(=O)Nc2ccccc2C(=O)NN2CCOCC2)c1C	i	i	i	i	i	i	nt	nt
CCN(CC)c1ccc(C=Nn2c(-c3ccc(F)cc3)n[nH]c2=S)c(O)c1	i	i	i	nt	64	nt	52	16
COC(=O)C1=NN(C(C)=O)C2(CC(=O)N(c3cccc(C)c3)C2=O)C1 (stereo unspecified)	i	i	i	i	i	i	nt	nt
CCCCCCC(=O)NC1CCCCN(Cc2cccc(Cl)c2)C1=O (stereo unspecified)	i	i	i	nt	i	nt	nt	nt
O=C(O)c1cccc(CSc2nc(-c3ccccc3)cc(C(F)(F)F)n2)c1	i	i	i	i	62	i	48	14
CC(=O)NC(NC(=S)Nc1ccc(S(N)(=O)=O)cc1)C(Cl)(Cl)Cl (stereo unspecified)	i	i	i	i	i	i	nt	nt
Cc1nc(NCc2ccco2)c2c(C)c(C)sc2n1	i	i	i	i	i	i	nt	nt
O=C(CSc1nc2sc3c(c2c(=O)n1-c1ccc(Cl)cc1)CCC3)Nc1ccc(C(=O)O)cc1	i	i	i	nt	58	nt	52	22
O=C1N=c2ccccc2=C1c1sc(Nc2ccc(O)cc2)nc1O	i	i	i	i	40.8	i	i	17.8
